# Activity calls are given as the source filed them. No cut-off for these calls is given here.
# Legend:
# [1] = system: Mycobacterium tuberculosis; test: Antimycobacterial activity against Mycobacterium tuberculosis H37Rv after […] by microplate alamar; format: functional
# How it was run: (§1)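 Microplate Alamar blue assay (MABA) on Mtb H37Rv. MIC reported as the average of two to three independent experiments.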
# [2] = system: Mycobacterium tuberculosis; test: Antimycobacterial activity against Mycobacterium tuberculosis H37Rv expressing pFCA-luxAB after 10 days by low-oxygen recovery assay; format: functional; settings: 240 h
# How it was run: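 Low oxygen recovery assay (LORA): a luminescence-based read-out of activity against non-replicating Mtb under oxygen-deprived conditions. MIC averaged over two to three independent experiments.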
# Vero = test: (§2) Cytotoxicity against african green monkey Vero cells after 72 hrs; format: cell-based, Chlorocebus sabaeus; settings: Chlorocebus sabaeus, Vero, 72 h
# [3] = system: Mycobacterium tuberculosis; test: Antimycobacterial activity against Mycobacterium tuberculosis H37Rv; format: functional; how it was run: as §1
# [4] = system: Mycolicibacterium smegmatis; test: Antimicrobial activity against Mycobacterium smegmatis; format: functional
# Toxoplasma gondii = test: Antimicrobial activity against Toxoplasma gondii; format: functional, organism-based
# Escherichia coli = test: Antimicrobial activity against Escherichia coli; format: functional
# Candida albicans = test: Antimicrobial activity against Candida albicans; format: functional
# Staphylococcus aureus = test: Antimicrobial activity against Staphylococcus aureus; format: functional
# [5] = as §2; format: cell-based, Chlorocebus sabaeus; settings: chlorocebus sabaeus, Vero cells; read-out: MIC
SMILES,MIC [1] [µM],MIC [2] [µM],IC50 (Vero) [µM],also measured
CCOC(=O)c1cc(-c2cccc(OCc3cccc(F)c3F)c2)on1,1.6,26.8,> 128,–
CCOC(=O)c1cc(-c2cccc(OCc3cc(F)ccc3F)c2)on1,0.9,23.7,> 128,–
CCOC(=O)c1cc(-c2cccc(OCc3c(F)ccc(F)c3F)c2)on1,1,10.9,–,–
CCOC(=O)c1cc(-c2cccc(OCc3ccc(Cl)c(Cl)c3)c2)on1,2.7,10.6,–,–
CCOC(=O)c1cc(/C=C/c2cccc(C(F)(F)F)c2)on1,–,–,–,MIC [3]: 0.73 µM
CCOC(=O)c1cc(-c2cccc(Oc3cccc(C(F)(F)F)c3)c2)on1,1,10.5,> 128,–
CO[C@H]1/C=C/O[C@@]2(C)Oc3c(C)c(O)c4c(O)c(c(/C=N/N5CCN(C)CC5)c(O)c4c3C2=O)NC(=O)/C(C)=C\C=C\[C@H](C)[C@H](O)[C@@H](C)[C@@H](O)[C@@H](C)[C@H](OC(C)=O)[C@@H]1C [RIFAMPIN],0.1,1.9,–,–
CCOC(=O)c1cc(-c2cccc(OCc3ccc(F)c(F)c3)c2)[nH]n1,32,> 128,–,–
CCOC(=O)c1cc(-c2cccc(OCc3cc(F)cc(F)c3)c2)on1,4.4,16.6,> 128,–
CCOC(=O)c1cc(-c2cccc(OCc3c(F)cccc3F)c2)on1,1.2,12.8,> 128,–
CCOC(=O)c1ccc(COc2cccc(-c3cc(C(=O)OCC)no3)c2)cc1,0.4,32.7,> 128,–
CCOC(=O)c1cc(-c2cccc(OCC(=O)N3CCOCC3)c2)on1,13.8,48.9,–,–
CCOC(=O)c1cc(-c2cccc(OCc3ccc(F)c(F)c3F)c2)on1,0.9,12.6,> 128,–
CCOC(=O)c1cc(-c2cccc(OCc3ccc(F)c(F)c3)c2)on1,0.6,19.2,> 128,–
CCOC(=O)c1cc(-c2cccc(OCc3ccc(C(F)(F)F)cc3)c2)on1,0.4,11.8,> 128,–
CCOC(=O)c1cc(-c2cccc(OCc3ccc(F)cc3)c2)on1,1.8,24,–,–
CCOC(=O)c1cc(-c2cccc(OCc3cc(F)ccc3Cl)c2)on1,0.9,15.1,–,–
CCOC(=O)c1cc(-c2cccc(OCc3ccccc3C(F)(F)F)c2)on1,1.5,34.8,> 128,–
CCOC(=O)c1cc(-c2cccc(OCc3ccccc3[N+](=O)[O-])c2)on1,1.5,25.8,> 128,–
CCOC(=O)c1cc(-c2cccc(OCc3cccc(F)c3)c2)on1,0.8,18.9,> 128,–
CCOC(=O)c1cc(-c2cccc(OCc3cccc(N)c3)c2)on1,1.5,25.8,> 128,–
CCOC(=O)c1cc(-c2cccc(OCc3cccc(C#N)c3)c2)on1,0.6,26.5,> 128,–
CCOC(=O)c1cc(COc2cc(C(F)(F)F)nc3c(C(F)(F)F)cccc23)on1,–,–,–,MIC [3]: 0.9 µM

SMILES,MIC [1] [µM],MIC [2] [µM],IC50 (Vero) [µM],also measured
CCOC(=O)c1cc(-c2cccc(NC(=O)c3cccc(C(F)(F)F)c3)c2)on1,1.4,28.3,> 128,–
CCOC(=O)c1cc(-c2cccc(OCc3ccccc3Cl)c2)on1,0.9,10.1,> 128,–
CCOC(=O)c1cc(-c2cccc(OCc3cccc(Br)c3)c2)on1,0.8,12.7,> 128,–
CCOC(=O)c1cc(-c2cccc(OCc3ccc(F)cc3F)c2)on1,1,15.7,> 128,–
CCOC(=O)c1cc(-c2cccc(OCc3cccc([N+](=O)[O-])c3)c2)on1,0.6,8.7,> 128,–
CCOC(=O)c1cc(-c2ccccc2NC(=O)c2ccccc2)on1,> 128,> 128,–,–
CCOC(=O)c1cc(-c2cccc(OCc3cccc(C(F)(F)F)c3)c2)on1,0.6,8,> 128,MIC [4]: > 100 µM; Activity (Toxoplasma gondii): inactive; MIC (Escherichia coli): > 100 µM; MIC (Candida albicans): > 100 µM; MIC (Staphylococcus aureus): > 100 µM
CCOC(=O)c1cc(-c2cccc(OCc3cccc(Cl)c3)c2)on1,1,10.8,> 128,–
CCOC(=O)c1cc(-c2cccc(O)c2)on1,7.3,114,–,–
CCOC(=O)c1cc(-c2cccc(OCc3cccc(OC)c3)c2)on1,2.1,26.7,> 128,–
CCOC(=O)c1cc(-c2cccc(OCc3cccc(C)c3)c2)on1,1.2,14.9,> 128,–
O=[N+]([O-])c1cn2c(n1)OC[C@@H](OCc1ccc(OC(F)(F)F)cc1)C2 [PRETOMANID],0.3,3.8,–,–
CCOC(=O)c1cc(-c2cccc(OCc3cccc(C(F)(F)F)c3F)c2)on1,0.6,7,> 128,–
CCOC(=O)c1cc(-c2ccc(NCc3cccc(C(F)(F)F)c3)cc2)on1,0.6,6.3,> 128,–
NNC(=O)c1ccncc1 [ISONIAZID],0.5,> 128,–,MCC at 72 h [5]: > 128 µM
CCOC(=O)c1cc(-c2cccc(Oc3cc(C(F)(F)F)nc4ccccc34)c2)on1,–,–,–,MIC [3]: 0.95 µM
CCOC(=O)c1cc(-c2cccc(OCc3ccccc3F)c2)on1,1.1,19.1,–,–
CCOC(=O)c1cc(-c2ccc(C(O)c3cccc(OC)c3)cc2)on1 (stereo not drawn),2.8,23.9,–,–
CCOC(=O)c1cc(-c2cccc(OCc3cccc(OC(F)(F)F)c3)c2)on1,0.7,13.1,101,–
OC(c1cc(C(F)(F)F)nc2c(C(F)(F)F)cccc12)C1CCCCN1 (stereo not drawn) [MEFLOQUINE],–,–,–,MIC [3]: 13 µM
CCOC(=O)c1cc(-c2cccc(OCc3cccc(C(=O)N4CCOCC4)c3)c2)on1,> 128,> 128,> 128,–
CCOC(=O)c1cc(-c2cccc(NCc3cccc(C(F)(F)F)c3)c2)on1,1.1,15.3,> 128,–
CCOC(=O)c1cc(-c2cccc(OCc3ccccc3)c2)on1,1.2,41.5,> 128,–

# Source: ChEMBL document CHEMBL1156795, “Rational design of 5-phenyl-3-isoxazolecarboxylic acid ethyl esters as growth inhibitors of Mycobacterium tuberculosis. a potent and selective series for further drug development” (J Med Chem, 2010)
